Data published in ChEMBL document CHEMBL5653631, “A Potent and Selective ULK1 Inhibitor Suppresses Autophagy and Sensitizes Cancer Cells to Nutrient Stress” (iScience, 2018).
Blank lines part the entries; values can stand above or below the compound they belong to. Activity calls are given as the source filed them. The calls are words filed in the database; no cut-off is given here.

What was measured:
[1] = biological target: Tyrosine-protein kinase Yes (Homo sapiens) (UniProt P07947); experiment: Inhibition of human recombinant YES at 500 nM in presence of ATP by radiometric assay relative to control
Sequence of Tyrosine-protein kinase Yes (Homo sapiens) (P07947 2-543 limits assumed): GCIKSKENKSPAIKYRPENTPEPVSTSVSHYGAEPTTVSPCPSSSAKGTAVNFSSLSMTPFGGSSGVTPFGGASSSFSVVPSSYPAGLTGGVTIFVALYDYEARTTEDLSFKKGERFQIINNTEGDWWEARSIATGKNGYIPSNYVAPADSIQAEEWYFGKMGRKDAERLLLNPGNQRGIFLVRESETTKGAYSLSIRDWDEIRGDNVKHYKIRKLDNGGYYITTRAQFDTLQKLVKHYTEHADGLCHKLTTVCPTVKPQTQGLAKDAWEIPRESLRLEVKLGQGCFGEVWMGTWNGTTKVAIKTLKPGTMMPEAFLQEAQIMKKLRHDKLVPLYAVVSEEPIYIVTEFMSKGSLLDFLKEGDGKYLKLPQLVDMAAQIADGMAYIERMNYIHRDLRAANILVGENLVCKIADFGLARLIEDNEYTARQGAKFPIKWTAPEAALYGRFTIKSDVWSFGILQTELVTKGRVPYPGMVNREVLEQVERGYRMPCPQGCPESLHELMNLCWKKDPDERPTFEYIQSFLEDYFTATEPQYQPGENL

[2] = biological target: T1, Serine/threonine-protein kinase DCLK3 (Homo sapiens) (UniProt Q9C098); experiment: Inhibition of human recombinant DCAMKL3 at 500 nM related to control ULK1
T1 sequence (whole entry): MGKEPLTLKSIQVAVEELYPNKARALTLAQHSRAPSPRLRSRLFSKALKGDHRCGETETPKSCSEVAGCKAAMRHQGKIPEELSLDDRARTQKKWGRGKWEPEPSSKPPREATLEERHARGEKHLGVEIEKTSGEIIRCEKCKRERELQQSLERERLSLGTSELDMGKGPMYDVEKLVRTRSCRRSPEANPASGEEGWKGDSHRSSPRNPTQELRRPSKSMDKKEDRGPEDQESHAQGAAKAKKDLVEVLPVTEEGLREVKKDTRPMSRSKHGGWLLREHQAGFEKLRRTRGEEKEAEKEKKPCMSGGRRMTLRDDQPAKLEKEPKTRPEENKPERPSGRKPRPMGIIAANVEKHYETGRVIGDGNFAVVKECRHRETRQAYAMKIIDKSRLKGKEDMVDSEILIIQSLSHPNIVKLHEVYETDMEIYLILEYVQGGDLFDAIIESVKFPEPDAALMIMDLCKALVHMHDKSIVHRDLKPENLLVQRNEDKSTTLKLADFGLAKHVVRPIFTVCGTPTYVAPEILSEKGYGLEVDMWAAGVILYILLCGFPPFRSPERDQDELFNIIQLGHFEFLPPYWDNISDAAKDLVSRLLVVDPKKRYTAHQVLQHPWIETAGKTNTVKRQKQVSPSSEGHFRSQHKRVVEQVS

[3] = biological target: T2, Serine/threonine-protein kinase A-Raf (Homo sapiens) (UniProt P10398); experiment: Inhibition of human recombinant ARAF at 500 nM in presence of ATP by radiometric assay relative to control
T2 sequence (whole entry): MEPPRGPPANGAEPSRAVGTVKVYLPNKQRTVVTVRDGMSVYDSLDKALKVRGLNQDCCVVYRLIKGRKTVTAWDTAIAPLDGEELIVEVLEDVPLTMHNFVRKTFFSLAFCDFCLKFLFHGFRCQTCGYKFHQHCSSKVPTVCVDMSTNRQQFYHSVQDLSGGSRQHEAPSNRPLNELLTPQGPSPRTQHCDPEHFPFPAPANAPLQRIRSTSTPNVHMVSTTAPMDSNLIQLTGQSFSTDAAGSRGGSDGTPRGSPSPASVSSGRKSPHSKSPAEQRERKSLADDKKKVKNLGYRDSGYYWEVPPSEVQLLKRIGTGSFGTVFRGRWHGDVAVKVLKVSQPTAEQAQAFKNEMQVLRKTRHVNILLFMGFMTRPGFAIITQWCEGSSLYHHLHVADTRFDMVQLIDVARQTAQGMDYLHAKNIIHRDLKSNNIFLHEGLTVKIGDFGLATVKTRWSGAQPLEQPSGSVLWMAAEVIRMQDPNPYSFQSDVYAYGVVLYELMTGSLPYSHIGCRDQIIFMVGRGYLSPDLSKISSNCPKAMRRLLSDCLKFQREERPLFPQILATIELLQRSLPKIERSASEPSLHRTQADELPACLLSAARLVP
In short: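 Panel of 327 recombinant human kinases, each assayed in vitro by radiometric activity assay in duplicate at a single inhibitor concentration per compound, chosen with reference to its ULK1 inhibition. Activity remaining was expressed as percent of vehicle control, and percent inhibition was calculated as 100 minus percent activity remaining.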

[4] = biological target: Ribosomal protein S6 kinase alpha-3 (Homo sapiens) (UniProt P51812); experiment: Inhibition of human recombinant RSK2 at 15 nM in presence of ATP by radiometric assay relative to control
Sequence of Ribosomal protein S6 kinase alpha-3 (Homo sapiens) (P51812 whole entry): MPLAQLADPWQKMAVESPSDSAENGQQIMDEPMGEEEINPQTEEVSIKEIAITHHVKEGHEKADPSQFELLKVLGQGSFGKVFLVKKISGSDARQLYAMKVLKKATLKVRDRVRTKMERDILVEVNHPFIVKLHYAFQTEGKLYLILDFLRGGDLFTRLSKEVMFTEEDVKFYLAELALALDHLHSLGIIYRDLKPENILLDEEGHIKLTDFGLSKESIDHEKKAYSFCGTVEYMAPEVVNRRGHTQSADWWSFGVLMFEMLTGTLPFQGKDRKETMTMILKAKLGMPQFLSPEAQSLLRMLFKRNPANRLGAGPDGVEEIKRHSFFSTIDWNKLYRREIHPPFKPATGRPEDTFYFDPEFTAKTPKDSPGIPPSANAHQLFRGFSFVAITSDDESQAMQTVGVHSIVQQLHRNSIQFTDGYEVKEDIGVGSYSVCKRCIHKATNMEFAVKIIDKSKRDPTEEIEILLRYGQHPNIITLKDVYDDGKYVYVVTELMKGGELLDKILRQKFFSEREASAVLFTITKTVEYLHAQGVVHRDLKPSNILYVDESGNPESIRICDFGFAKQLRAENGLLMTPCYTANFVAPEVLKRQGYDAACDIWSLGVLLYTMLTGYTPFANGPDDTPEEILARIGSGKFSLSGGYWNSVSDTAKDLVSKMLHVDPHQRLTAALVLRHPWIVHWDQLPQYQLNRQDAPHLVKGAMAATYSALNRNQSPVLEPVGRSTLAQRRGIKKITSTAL

[5] = biological target: Serine/threonine-protein kinase 38-like (Homo sapiens) (UniProt Q9Y2H1); experiment: Inhibition of human recombinant NDR2 at 15 nM in presence of ATP by radiometric assay relative to control
Sequence of Serine/threonine-protein kinase 38-like (Homo sapiens) (Q9Y2H1 2-464 limits assumed): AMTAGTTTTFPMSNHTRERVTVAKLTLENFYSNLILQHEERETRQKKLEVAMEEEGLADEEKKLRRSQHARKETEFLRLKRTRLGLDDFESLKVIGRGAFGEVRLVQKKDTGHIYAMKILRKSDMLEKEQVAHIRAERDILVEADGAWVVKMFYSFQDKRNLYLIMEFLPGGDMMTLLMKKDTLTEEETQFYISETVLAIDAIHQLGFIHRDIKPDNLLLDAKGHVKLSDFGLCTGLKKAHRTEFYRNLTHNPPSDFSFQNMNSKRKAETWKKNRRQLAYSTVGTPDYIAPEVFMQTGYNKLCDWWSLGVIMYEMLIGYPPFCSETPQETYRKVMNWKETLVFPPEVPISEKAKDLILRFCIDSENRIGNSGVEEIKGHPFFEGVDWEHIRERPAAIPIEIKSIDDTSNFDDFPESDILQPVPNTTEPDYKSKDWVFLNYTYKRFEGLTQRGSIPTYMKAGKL

Homo sapiens = organism: Homo sapiens; experiment: Inhibition of human recombinant ABL at 15 nM in presence of ATP by radiometric assay relative to control
In short: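 Panel of 327 recombinant human kinases in radiometric activity assays, each screened in duplicate at a single inhibitor concentration; percent activity remaining relative to vehicle control, percent inhibition taken as 100 minus activity remaining.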

[6] = biological target: Tyrosine-protein kinase CSK (Homo sapiens) (UniProt P41240); experiment: Inhibition of human recombinant CSK at 40 nM related to control ULK1
Sequence of Tyrosine-protein kinase CSK (Homo sapiens) (P41240 2-450 limits assumed): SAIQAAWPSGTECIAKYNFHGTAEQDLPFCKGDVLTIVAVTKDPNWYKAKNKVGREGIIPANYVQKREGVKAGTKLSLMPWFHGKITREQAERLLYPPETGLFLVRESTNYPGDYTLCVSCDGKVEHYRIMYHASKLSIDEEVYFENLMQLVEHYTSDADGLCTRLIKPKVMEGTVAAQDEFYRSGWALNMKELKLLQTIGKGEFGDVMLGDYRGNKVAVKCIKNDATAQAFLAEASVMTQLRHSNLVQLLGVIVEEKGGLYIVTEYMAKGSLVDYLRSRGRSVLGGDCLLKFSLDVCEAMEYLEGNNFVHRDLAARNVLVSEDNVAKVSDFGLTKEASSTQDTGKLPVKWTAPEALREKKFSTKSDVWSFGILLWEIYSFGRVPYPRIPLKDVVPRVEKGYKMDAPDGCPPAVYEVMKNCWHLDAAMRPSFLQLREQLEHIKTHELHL

[7] = biological target: T3, Mitogen-activated protein kinase 12 (Homo sapiens) (UniProt P53778); experiment: Inhibition of human recombinant p38gamma at 40 nM in presence of ATP by radiometric assay relative to control
T3 sequence (whole entry): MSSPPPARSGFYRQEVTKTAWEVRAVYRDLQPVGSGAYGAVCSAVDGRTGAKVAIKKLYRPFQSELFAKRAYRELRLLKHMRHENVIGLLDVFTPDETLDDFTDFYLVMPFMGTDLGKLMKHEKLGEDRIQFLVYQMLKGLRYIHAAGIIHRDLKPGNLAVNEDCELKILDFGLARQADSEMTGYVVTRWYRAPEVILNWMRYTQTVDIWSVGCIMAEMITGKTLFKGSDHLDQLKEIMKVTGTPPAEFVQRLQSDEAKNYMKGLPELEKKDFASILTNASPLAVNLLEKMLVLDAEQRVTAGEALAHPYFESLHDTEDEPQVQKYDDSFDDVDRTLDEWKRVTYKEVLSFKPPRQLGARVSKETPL

U2OS = experiment: Inhibition of autophagy in human U2OS cells assessed as BafA1-induced LC3B-II accumulation upto 5 uM preincubated with compound for 3 hrs followed by BafA1 induction and measured after 1 hr by immunoblotting analysis; format: functional, cell-based; settings: time 4.0 hrs
[8] = biological target: Macrophage colony-stimulating factor 1 receptor (Homo sapiens) (UniProt P07333); experiment: Inhibition of human recombinant FMS at 40 nM related to control ULK1
Sequence of Macrophage colony-stimulating factor 1 receptor (Homo sapiens) (P07333 whole entry): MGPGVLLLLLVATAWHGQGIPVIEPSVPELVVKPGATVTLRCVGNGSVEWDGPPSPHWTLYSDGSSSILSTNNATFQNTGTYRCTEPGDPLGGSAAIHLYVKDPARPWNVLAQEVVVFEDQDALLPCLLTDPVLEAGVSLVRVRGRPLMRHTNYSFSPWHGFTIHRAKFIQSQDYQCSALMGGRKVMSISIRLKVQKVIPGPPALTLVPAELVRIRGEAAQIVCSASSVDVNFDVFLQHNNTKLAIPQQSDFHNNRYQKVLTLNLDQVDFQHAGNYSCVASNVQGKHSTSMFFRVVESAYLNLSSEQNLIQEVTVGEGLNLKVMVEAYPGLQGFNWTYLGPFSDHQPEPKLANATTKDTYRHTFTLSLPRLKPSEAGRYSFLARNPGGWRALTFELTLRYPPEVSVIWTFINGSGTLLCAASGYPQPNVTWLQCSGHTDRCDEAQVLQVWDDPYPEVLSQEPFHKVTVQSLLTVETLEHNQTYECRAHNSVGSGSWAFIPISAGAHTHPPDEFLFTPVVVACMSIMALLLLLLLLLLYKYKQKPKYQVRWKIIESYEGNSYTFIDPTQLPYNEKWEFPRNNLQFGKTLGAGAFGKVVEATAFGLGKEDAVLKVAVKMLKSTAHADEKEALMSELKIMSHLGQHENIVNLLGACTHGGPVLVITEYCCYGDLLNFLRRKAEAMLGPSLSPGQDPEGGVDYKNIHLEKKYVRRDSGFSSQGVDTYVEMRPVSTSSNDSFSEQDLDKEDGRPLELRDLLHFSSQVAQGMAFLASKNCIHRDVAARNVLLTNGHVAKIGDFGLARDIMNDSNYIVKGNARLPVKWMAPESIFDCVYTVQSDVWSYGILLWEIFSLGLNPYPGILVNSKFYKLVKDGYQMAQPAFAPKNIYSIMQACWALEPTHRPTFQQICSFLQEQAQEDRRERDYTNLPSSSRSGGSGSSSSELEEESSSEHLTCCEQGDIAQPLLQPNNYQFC

[9] = biological target: T1, Serine/threonine-protein kinase DCLK3 (Homo sapiens); experiment: Inhibition of human recombinant DCAMKL3 at 40 nM in presence of ATP by radiometric assay relative to control
[10] = biological target: Serine/threonine-protein kinase PAK 5 (Homo sapiens) (UniProt Q9P286); experiment: Inhibition of human recombinant PAK5 at 40 nM in presence of ATP by radiometric assay relative to control
Sequence of Serine/threonine-protein kinase PAK 5 (Homo sapiens) (Q9P286 whole entry, looked up): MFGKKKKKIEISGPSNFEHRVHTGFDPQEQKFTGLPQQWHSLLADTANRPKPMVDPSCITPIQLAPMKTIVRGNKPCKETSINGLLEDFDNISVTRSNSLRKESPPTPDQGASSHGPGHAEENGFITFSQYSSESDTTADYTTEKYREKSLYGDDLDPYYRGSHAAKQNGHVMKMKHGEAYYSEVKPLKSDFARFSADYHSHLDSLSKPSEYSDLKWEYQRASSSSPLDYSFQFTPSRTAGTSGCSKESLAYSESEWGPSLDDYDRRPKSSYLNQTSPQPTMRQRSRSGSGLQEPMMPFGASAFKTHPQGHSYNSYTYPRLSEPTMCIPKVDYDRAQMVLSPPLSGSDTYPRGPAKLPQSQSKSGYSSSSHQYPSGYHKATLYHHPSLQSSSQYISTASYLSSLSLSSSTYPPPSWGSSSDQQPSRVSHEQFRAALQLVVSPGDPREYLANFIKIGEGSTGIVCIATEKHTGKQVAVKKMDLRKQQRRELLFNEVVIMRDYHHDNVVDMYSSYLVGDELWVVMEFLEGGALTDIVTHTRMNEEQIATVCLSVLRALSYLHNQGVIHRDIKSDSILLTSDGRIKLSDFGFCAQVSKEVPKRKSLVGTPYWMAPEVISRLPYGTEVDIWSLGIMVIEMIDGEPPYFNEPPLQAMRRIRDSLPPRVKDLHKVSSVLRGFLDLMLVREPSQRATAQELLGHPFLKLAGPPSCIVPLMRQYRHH

inhibition [1]: 66% | fold change (FC) [2]: 0 | inhibition [3]: 0%
SMILES: CNC(=O)c1ccccc1Oc1nc(Nc2cc(OC)c(OC)c(OC)c2)ncc1Br

inhibition [4]: 0% | inhibition [5]: 2% | inhibition (Homo sapiens): 82%
SMILES: CC(C)[C@H](NC(=O)c1cc(-c2cnn3cc(-c4ccc(OCCN5CCCCC5)cc4)cnc23)cs1)C(F)(F)F

fold change (FC) [6]: 0 | inhibition [7]: 0% | fold change (FC) [8]: 0.01 | inhibition [9]: 2% | inhibition [10]: 0%
SMILES: O=C(N[C@@H](C1CC1)C(F)(F)F)c1cc(-c2cnn3cc(-c4ccc(F)cc4)cnc23)cs1
inhibition (U2OS): Active
